Data taken from ChEMBL document CHEMBL4706607, “Anti-tubercular profile of new selenium-menadione conjugates against Mycobacterium tuberculosis H37Rv (ATCC 27294) strain and multidrug-resistant clinical isolates” (Eur J Med Chem, 2021).
In brackets after ≈: the same amount, converted by molar mass.

Tests used:
[1] = test system: Mycobacterium tuberculosis; test: Antimycobacterial activity against multidrug resistance Mycobacterium tuberculosis CDCT-27 clinical isolates assessed as reduction in bacterial growth by resazurin reduction microplate assay; assay type: functional
Outline: (§1)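 REMA in Middlebrook 7H9 broth with 10% ADC. Compounds dissolved at 1 mg/mL in DMSO and diluted to 50 μg/mL in broth containing 5% DMSO. Ten-point two-fold dilutions gave 25.0 to 0.05 μg/mL. Growth and sterility controls on each plate. MIC was the lowest concentration preventing the blue-to-pink change.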

[2] = test system: Mycobacterium tuberculosis; test: Antimycobacterial activity against multidrug resistance Mycobacterium tuberculosis CDCT-16 clinical isolates assessed as reduction in bacterial growth by resazurin reduction microplate assay; assay type: functional; outline: as §1

| Compound | MIC [1] | MIC [2] |
| --- | --- | --- |
| CC1=C(C[Se]C(=O)c2ccc(C)cc2)C(=O)c2ccccc2C1=O | > 10 µM | > 10 µM |
| CC1=C(C[Se]C(=O)c2ccc(Cl)cc2)C(=O)c2ccccc2C1=O | > 10 µM | > 10 µM |
| COc1ccc(C(=O)[Se]CC2=C(C)C(=O)c3ccccc3C2=O)cc1 | > 10 µM | > 10 µM |
| CCCC(C)C(=O)[Se]CC1=C(C)C(=O)c2ccccc2C1=O (stereo not given) | > 10 µM | > 10 µM |
| CCCCC(=O)[Se]CC1=C(C)C(=O)c2ccccc2C1=O | > 10 µM | > 10 µM |
| CC1=C(C[Se]C(=O)c2ccccc2C)C(=O)c2ccccc2C1=O | 3.1 µM (≈ 1.19 µg/mL) | 3.1 µM (≈ 1.19 µg/mL) |
| CC1=C(C[Se]C(=O)c2ccccc2)C(=O)c2ccccc2C1=O | 0.8 µM (≈ 0.295 µg/mL) | 0.8 µM (≈ 0.295 µg/mL) |
| CCc1ccc(C(=O)[Se]CC2=C(C)C(=O)c3ccccc3C2=O)cc1 | > 10 µM | > 10 µM |
| CC1=C(C[Se]C(=O)c2ccc(F)cc2)C(=O)c2ccccc2C1=O | 3.1 µM (≈ 1.2 µg/mL) | 0.8 µM (≈ 0.31 µg/mL) |
| NNC(=O)c1ccncc1 [ISONIAZID] | 25 µM (≈ 3.43 µg/mL) | 100 µM (≈ 13.7 µg/mL) |
